Source: ChEMBL document CHEMBL3526116, “Toxicological evaluation of acyl glucuronides of nonsteroidal anti-inflammatory drugs using human embryonic kidney 293 cells stably expressing human UDP-glucuronosyltransferase and human hepatocytes” (Drug Metab Dispos, 2011)

What was measured:
HEK293 [1] = assay: Cytotoxicity against HEK293 cells expressing UGT1A3 assessed as decrease in cell viability by measuring intracellular ATP content at 1 mM by CellTiter-Glo luminescent assay; type: ADME, cell-based; details: human, hek293, 1000 µM; TDE = time-dependent effect
Method in brief: (§1)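 UGT1A3 or UGT1A4 stable HEK293 cells, 2 x 10^4 cells/well in 0.1 mL DMEM with 0.5% FBS, drug for 6, 12 or 24 h. Viability from intracellular ATP via CellTiter-Glo luminescence, expressed as percent of control cells. Mean ± SD of triplicates.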

HEK293 [2] = assay: Genotoxicity in HEK293 cells expressing UGT1A3 assessed as DNA strand breaks at 1 mM after 24 hrs by comet assay; type: toxicity, cell-based; details: human, hek293, 24 h, 1000 µM
Method in brief: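 Alkaline comet assay: HEK/UGT1A3 cells seeded 24 h before, treated 24 h in DMEM with 0.5% FBS (vehicle 0.1% DMSO; MMS 0.1 mM positive control). Cells embedded in LMP agarose, lysed 1 h at 4°C at pH 10, unwound 30 min in NaOH/EDTA, electrophoresed 300 mA 20 min, ethidium-stained; tail moment scored on 150-180 comets over >3 experiments, median (IQR).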

HEK293 [3] = assay: Cytotoxicity against HEK293 cells expressing UGT assessed as LDH leakage at 1 mM after 6 to 24 hrs by spectrophotometric analysis relative to total cell LDH level; type: ADME, cell-based; details: human, hek293, 1000 µM
Method in brief: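 Stable UGT-expressing or mock HEK293 lines in DMEM with 0.5% FBS, 2 x 10^4 cells/well, drug for 6, 12 or 24 h. LDH released into medium read at 490 nm (690 nm reference); percentage calculated against maximum release from control cells lysed with 1% Triton X-100.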

HEK293 [4] = assay: Cytotoxicity against HEK293 cells expressing UGT1A3 assessed as decrease in cell viability at 1 mM by MTT assay; type: ADME, cell-based; details: human, hek293, 1000 µM; TDE = time-dependent effect
HEK293 [5] = assay: Cytotoxicity against mock transfected HEK293 cells assessed as decrease in cell viability by measuring intracellular ATP content at 1 mM by CellTiter-Glo luminescent assay; type: cell-based; details: human, hek293, 1000 µM; TDE = time-dependent effect
Method in brief: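 Mock-transfected HEK293 cells seeded at 2 x 10^4 cells/well in DMEM with 0.5% FBS, drug added at once and incubated 6, 12 or 24 h. Viability read either by WST-8 (CCK-8) formazan absorbance at 450 nm or by intracellular ATP luminescence (CellTiter-Glo), as percent of control cells; mean ± SD of triplicates. Final DMSO ≤0.1%.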

HEK293 [6] = assay: Cytotoxicity against mock transfected HEK293 cells assessed as decrease in cell viability at 1 mM by MTT assay; type: cell-based; details: human, hek293, 1000 µM; TDE = time-dependent effect
HEK293 [7] = assay: Cytotoxicity against HEK293 cells expressing UGT1A4 assessed as decrease in cell viability by measuring intracellular ATP content at 1 mM by CellTiter-Glo luminescent assay; type: ADME, cell-based; details: human, hek293, 1000 µM; TDE = time-dependent effect; method in brief: as §1
[8] = molecular target: T1, UDP-glucuronosyltransferase 1A4 (Homo sapiens, UniProt P22310); assay: Activity of human UGT1A4 expressed in HEK293 cells assessed as enzyme-mediated ketoprofen acyl-beta-D-glucuronide formation at 1 mM measured at 24 hrs by LC-MS/MS analysis; type: ADME, cell-based; details: hek293, 24 h, 1000 µM
T1 sequence (P22310 whole entry): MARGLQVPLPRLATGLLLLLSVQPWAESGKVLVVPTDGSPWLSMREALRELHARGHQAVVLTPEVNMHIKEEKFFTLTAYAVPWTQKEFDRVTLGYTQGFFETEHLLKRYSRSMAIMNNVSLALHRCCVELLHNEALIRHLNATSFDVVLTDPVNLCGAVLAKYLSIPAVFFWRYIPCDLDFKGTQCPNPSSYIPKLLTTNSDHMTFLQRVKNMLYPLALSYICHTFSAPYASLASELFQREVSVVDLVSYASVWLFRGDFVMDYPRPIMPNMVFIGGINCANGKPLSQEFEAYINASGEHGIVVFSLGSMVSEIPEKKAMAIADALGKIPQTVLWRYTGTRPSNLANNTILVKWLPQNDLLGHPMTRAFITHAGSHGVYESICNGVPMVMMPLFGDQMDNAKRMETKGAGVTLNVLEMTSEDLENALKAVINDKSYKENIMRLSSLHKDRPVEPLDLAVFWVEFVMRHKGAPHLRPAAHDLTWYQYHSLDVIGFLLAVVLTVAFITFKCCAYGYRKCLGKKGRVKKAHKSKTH
Method in brief: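 HEK293 stably expressing human UGT1A4, 2 x 10^5 cells/well in DMEM with 0.5% FBS, drug exposure 6–24 h, DMSO ≤0.1% final. Acyl glucuronide in cell fraction and medium measured by LC-MS/MS after methanol/acetic acid (100:1) precipitation and centrifugation. Triplicate determinations.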

HEK293 [9] = assay: Cytotoxicity against HEK293 cells expressing UGT1A4 assessed as decrease in cell viability at 1 mM by MTT assay; type: ADME, cell-based; details: human, hek293, 1000 µM; TDE = time-dependent effect
HEK293 [10] = assay: Cytotoxicity against HEK293 cells expressing UGT assessed as decrease in cell viability at 1 mM measured up to 72 hrs by MTT assay; type: ADME, cell-based; details: human, hek293, 72 h, 1000 µM
Method in brief: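 Mock and UGT1A3/UGT1A4 stable HEK293 cells given drug for up to 72 h; viability measured by WST-8-based MTT assay.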

[11] = molecular target: T2, UDP-glucuronosyltransferase 1A3 (Homo sapiens, UniProt P35503); assay: Activity of human UGT1A3 expressed in HEK293 cells assessed as enzyme-mediated ketoprofen acyl-beta-D-glucuronide formation at 1 mM measured at 24 hrs by LC-MS/MS analysis; type: ADME, cell-based; details: hek293, 24 h, 1000 µM
T2 sequence (P35503 whole entry): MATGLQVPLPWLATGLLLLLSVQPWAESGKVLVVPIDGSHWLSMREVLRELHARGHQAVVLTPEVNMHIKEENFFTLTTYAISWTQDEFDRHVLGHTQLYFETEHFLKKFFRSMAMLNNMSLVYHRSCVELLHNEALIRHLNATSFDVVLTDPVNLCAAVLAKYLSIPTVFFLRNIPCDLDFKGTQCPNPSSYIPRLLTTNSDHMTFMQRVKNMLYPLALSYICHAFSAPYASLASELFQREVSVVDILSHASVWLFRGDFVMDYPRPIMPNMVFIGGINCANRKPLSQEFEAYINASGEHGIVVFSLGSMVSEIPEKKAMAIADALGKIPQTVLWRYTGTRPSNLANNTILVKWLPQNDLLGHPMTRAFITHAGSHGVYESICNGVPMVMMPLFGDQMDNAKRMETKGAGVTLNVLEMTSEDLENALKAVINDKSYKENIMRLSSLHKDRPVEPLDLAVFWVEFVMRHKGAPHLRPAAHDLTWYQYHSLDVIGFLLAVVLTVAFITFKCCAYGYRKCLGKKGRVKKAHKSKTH
Method in brief: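 HEK293 stably expressing human UGT1A3 (G418-selected), 2 x 10^5 cells/well in 1 mL DMEM with 0.5% FBS, exposed immediately to drug for 6, 12 or 24 h; DMSO ≤0.1% final. Cells and medium separated by centrifugation, cell fraction resuspended in PBS; aliquots mixed 1:1 with methanol/acetic acid (100:1), spun, supernatant analysed by LC-MS/MS. Triplicate determinations, mean ± SD.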

- Drug metabolism [8]: metabolite_not_detected
- Drug metabolism [11]: metabolite_detected
Structure (SMILES): CC(C(=O)O)c1cccc(C(=O)c2ccccc2)c1 (stereo unspecified) [KETOPROFEN]
- Activity (HEK293 [1]): tde
- Activity (HEK293 [2]): Non-toxic
- Activity (HEK293 [3]): < 5.4%
- Activity (HEK293 [4]): tde
- Activity (HEK293 [5]): tde
- Activity (HEK293 [6]): tde
- Activity (HEK293 [7]): tde
- Activity (HEK293 [9]): tde
- Activity (HEK293 [10]): Non-toxic
